Laboratory results published in publication PMC2151523 (The Journal of General Physiology, 2006).
Values joined by “and” are separate entries in the source; they are usually repeats but may differ in a detail not shown here. Equal values may be shown once. Read-outs that look alike come from different tables or passages of the source. One block for each compound: values may come before it.

Key:
[1] = target: T1, bovine rod CNGA1 channels (Bos taurus, UniProt Q00194); type: biochemical; conditions: for δ (Woodhull fit, best-fit): four blockers in the same patch (Fig. 4 C)
T1 sequence (Q00194 1-690): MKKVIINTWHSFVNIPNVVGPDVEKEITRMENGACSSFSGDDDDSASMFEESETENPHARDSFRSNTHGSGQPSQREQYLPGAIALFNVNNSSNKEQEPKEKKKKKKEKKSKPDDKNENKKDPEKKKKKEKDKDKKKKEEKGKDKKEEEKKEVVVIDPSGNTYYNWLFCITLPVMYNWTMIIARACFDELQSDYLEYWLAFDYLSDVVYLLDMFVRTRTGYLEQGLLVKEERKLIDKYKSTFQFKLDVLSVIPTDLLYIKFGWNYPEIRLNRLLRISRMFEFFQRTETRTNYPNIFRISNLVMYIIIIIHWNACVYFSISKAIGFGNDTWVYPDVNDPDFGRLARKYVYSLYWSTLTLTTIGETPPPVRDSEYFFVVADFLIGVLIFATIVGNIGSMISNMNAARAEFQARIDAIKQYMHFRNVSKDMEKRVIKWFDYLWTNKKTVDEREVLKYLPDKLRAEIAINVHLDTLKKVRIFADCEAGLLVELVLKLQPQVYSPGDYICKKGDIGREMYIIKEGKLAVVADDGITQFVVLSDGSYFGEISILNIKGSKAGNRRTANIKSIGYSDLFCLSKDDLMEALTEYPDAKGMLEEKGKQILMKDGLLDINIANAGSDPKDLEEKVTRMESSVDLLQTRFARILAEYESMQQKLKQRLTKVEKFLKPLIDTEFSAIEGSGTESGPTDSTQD
In short: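 Inside-out patches from HEK293 cells expressing bovine rod CNGA1. Bath and pipette solution: 160 mM NaCl, 1 mM EGTA, 1 mM EDTA, 10 mM HEPES, pH 7.4. Currents were elicited with 1 mM cGMP by steps from −80 to +80 mV in 20 mV increments from a 0 mV holding potential. Records without cGMP were subtracted, and blocker was added to the bath. Block was read 10–40 s after exchange, at the end of the +80 mV pulse. KD and n came from a Hill fit. δ came from Woodhull fits of per-voltage KD and was averaged over 10 patches. Comparisons were made in the same patch and bracketed by controls.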

[2] = test system: CNGA1 channels; conditions: ref Flynn and Zagotta, 2001; cited from earlier work
[3] = test system: Kv channels; conditions: cysteine at valine of PVP region; ref Liu et al., 1997; cited from earlier work
[4] = test system: CNGA1 channels; conditions: cited from earlier work
[5] = target: T2, CNGA1 channel (Bos taurus, UniProt Q00194); assay: Single channel recordings of blockade, inside-out patches; type: biochemical, bovine; conditions: +70 mV, 2 mM cGMP
T2 sequence (Q00194 1-690): T1 sequence (Q00194 1-690)
In short: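 Single-channel recordings were made in inside-out patches with 7–10 MΩ pipettes at +70 mV with saturating 2 mM cGMP. Signals were sampled at 20 kHz, Bessel-filtered at 5 kHz, then digitally filtered at 2 kHz. Amplitude histograms (40 s of record) were fitted with two Gaussians. Open dwell-time distributions were fitted with two exponentials. τ2 was normalised to its blocker-free value, and its dose response was fitted with a Hill equation.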

[6] = test system: 391C cysteine-less CNGA1 channels; type: biochemical, bovine; conditions: for modification rate open state versus closed state: average rates (Fig. 11 D)
In short: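 391C channels were expressed in Xenopus oocytes and recorded 3–5 d after cRNA injection. Solutions contained 120 mM NaCl, 1 mM EGTA, 1 mM EDTA, 10 mM HEPES, pH 7.4. MTS reagent was applied for 2 s at 0 mV, with 2 mM cGMP (open state) or without it (closed state). Current was then monitored by a 50-ms step to +80 mV in 2 mM cGMP. Each value is the mean of at least three experiments.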

[7] = test system: 391C CNGA1 channels; assay: Cd2+ inhibition in the closed state and its slowing by blocker; type: biochemical, bovine
[8] = read-out: average KD0, 0 mV, average of several patches
[9] = 500 μM reagent, estimated from τ

Compound: CCCC[N+](CC)(CC)CC [C4-TEA]
average δ ([1]; average of several patches): −0.40 ± 0.03
δ (Woodhull fit, best-fit) ([1]; 1 mM cGMP): −0.45 ± 0.02
Kd [1, 8]: 11 mM

Compound: CCCCCCCC[N+](CC)(CC)CC [C8-TEA]
δ (Woodhull fit, best-fit) ([1]; 1 mM cGMP): −0.44 ± 0.02
Kd [1, 8]: 0.9 ± 0.2 mM

Compound: CS(=O)(=O)SCCN [MTSEA, amino ethyl-MTS]
modification rates in both closed and open state [2]: 10^3–10^4 M^−1s^−1

Compound: C[N+](C)(C)CCSS(C)(=O)=O [MTSET, trimethylammonium ethyl-MTS]
modification rate in the closed state [3]: 1 M⁻¹ s⁻¹
state-dependent accessibility (modification rate) [3]: ~10^6 M^−1s^−1

Compound: CCCCNc1ccc(C(=O)OCCN(C)C)cc1 [Tetracaine, tetracaine]
apparent affinity in the closed state compared with the open state ([4]; ref Fodor et al., 1997b, Ghatpande et al., 2003): ~10^3 times higher

Compound: CCC[N+](CC)(CC)CC [C3-TEA]
average δ ([1]; average of several patches): −0.40 ± 0.08
Kd [1, 8]: 31 mM

Compound: CC[N+](CC)(CC)CCCSS(C)(=O)=O [MTS-PtrEA]
time constant τ of modification, open state ([6]; 500 μM reagent, 2 mM cGMP): 5.7 ± 0.3 s
time constant τ of modification, closed state ([6]; 500 μM reagent, absence of cGMP): 27 ± 1 s
modification rate, closed state [6, 9]: 74 M⁻¹ s⁻¹
modification rate, open state [6, 9]: 351 M⁻¹ s⁻¹
modification rate open state versus closed state [6]: three to seven

Compound: Cc1cc(N)c2ccccc2[n+]1CCCCCCCCCC[n+]1c(C)cc(N)c2ccccc21 [dequalinium]
apparent affinity for closed channels compared with open channels ([4]; ref Rosenbaum et al., 2004): three- to fivefold

Compound: CC[N+](CC)(CC)CCSS(C)(=O)=O [MTSTEA]
modification rate open state versus closed state [6]: three to seven

Compound: [Cl][Cd][Cl] [Cd^2+, CdCl2]
time constant τ of current inhibition by Cd2+, closed state ([7]; 6 μM Cd2+, no cGMP, no blocker): 2.64 ± 0.08 s
effect on cysteine-less wild-type channels ([7]; 50 μM Cd2+, unpublished data): no effect
recovery of current inhibition ([7]; unpublished data): 20–40%
time course τ of recovery of current inhibition ([7]; unpublished data): ~100 s

Second part, led by results:

difference in apparent affinity as compared with C10-TEA ([1]; 50 μM, +80 mV, 1 mM cGMP): 1.8 fold
Compound: CCCCCCCCCC[N+](C)(C)C [C10-TMA, decyl-trimethyl ammonium]

average δ ([1]; average of several patches): −0.48 ± 0.02
δ (Woodhull fit, best-fit) ([1]; 1 mM cGMP): −0.53 ± 0.02
Kd [1, 8]: 5 mM
Compound: CCCCCC[N+](CC)(CC)CC [C6-TEA, hexyltriethylammonium]

amplitude for the open state ([5]; 5 μM blocker): 2.317 ± 0.002 pA
area of the nonconductive level in current histogram ([5]; 5 μM blocker, 5% without blocker): 26%
area of the open state in amplitude histogram ([5]; 5 μM blocker, 95% without blocker): 74%
open dwell-time fraction A1 ([5]; 25 μM blocker): 0.19
open dwell-time fraction A2 ([5]; 25 μM blocker): 0.81
open dwell-time fast component τ1 ([5]; 25 μM blocker, 0.7 ms in control): ~0.7 ms and 0.6 ms
apparent mean open time of the main (slow) component, τ2 ([5]; 25 μM blocker, 12.2 ms in control): 3.74 ms and 3.7 ms
Hill coefficient n ([1]; +80 mV, 1 mM cGMP, one patch (Fig. 2 A)): 1.19 ± 0.04
δ (Woodhull fit, best-fit) ([1]; 1 mM cGMP): −0.44 ± 0.01
Kd [1, 8]: 0.05 ± 0.01 mM
Kd ([1]; read-out: average KDc, four different patches): 0.0023 ± 0.0006 mM
Compound: CCCCCCCCCC[N+](CC)(CC)CC [C10-TEA, decyltriethyl ammonium]
extent of blockade at subsaturating versus saturating cGMP ([1]; 5 μM blocker, +80 mV): Blockade was larger at subsaturating levels of cGMP
blockade levels under saturating cGMP, cIMP or cAMP ([1]; 15 μM blocker, +80 mV, 16 mM agonist): Blockade levels were larger for cIMP and cAMP

reduction in current ([1]; 5 mM blocker, +80 mV, 1 mM cGMP): ~35%
average δ ([1]; average of several patches): −0.31 ± 0.04
Kd [1, 8]: 35 mM
Compound: CC[N+](CC)(CC)CC [TEA, tetraethylammonium]
